Source: PubChem (several laboratories)
Only some compounds are listed: those with a hit (about 3.2% of all), similar ones and a draw of the others.
Hck-Nef inh: inhibitors of Nef-activated human Hck kinase, primary screen, biochemical, Z-Lyte FRET, 384-well, Hck-YEEI. Tyrosine-protein kinase HCK (Homo sapiens), P08631. Recombinant Hck-YEEI plus Nef, Z-Lyte FRET kinase assay. inhibition, % at 20 µM. 220,000 tested, 0.68% active;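 active = Hck-Nef kinase inhibition above about 50%, limit read from the data; inactive = inhibition below that limit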;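 note: 0% = DMSO with Hck plus Nef and 100% = Hck alone without Nef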
Target sequence (P08631 whole entry, looked up): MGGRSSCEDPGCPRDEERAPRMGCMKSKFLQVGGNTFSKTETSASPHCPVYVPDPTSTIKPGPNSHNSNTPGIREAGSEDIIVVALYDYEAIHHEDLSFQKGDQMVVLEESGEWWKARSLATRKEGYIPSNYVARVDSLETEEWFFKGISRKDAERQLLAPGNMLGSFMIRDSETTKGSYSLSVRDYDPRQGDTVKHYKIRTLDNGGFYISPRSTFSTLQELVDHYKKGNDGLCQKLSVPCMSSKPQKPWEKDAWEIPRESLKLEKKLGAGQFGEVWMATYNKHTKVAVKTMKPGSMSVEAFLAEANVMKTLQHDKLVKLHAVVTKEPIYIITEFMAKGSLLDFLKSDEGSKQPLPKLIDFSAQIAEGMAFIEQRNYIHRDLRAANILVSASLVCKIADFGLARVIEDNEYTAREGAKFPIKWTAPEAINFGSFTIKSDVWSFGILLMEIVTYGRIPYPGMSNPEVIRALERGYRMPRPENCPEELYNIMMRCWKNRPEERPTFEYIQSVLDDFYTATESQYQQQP
Bim-Mcl-1: inhibitors of Bim peptide binding to Mcl-1, primary screen, biochemical, bead-based flow cytometry, multiplex; Induced myeloid leukemia cell differentiation protein Mcl-1 (Homo sapiens), Q07820; Bim peptide-Mcl-1 binding; inhibition, % at 10 µM; 190,000 tested, 0.1% active; AID 1009, 2008; in the data active = inhibition above about 40%;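 note: 0% = no compound tracer wells and 100% = peptide blocker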
Mcl1 Bid PPI: Mcl-1/Bid binding inhibitors, primary screen, biochemical, TR-FRET, 1536-well; Induced myeloid leukemia cell differentiation protein Mcl-1 (Homo sapiens), Q07820; TR-FRET Mcl-1/Bid-Dy647 peptide binding; inhibition, % at 21.7 µM; 220,000 tested, 0.97% active; AID 1021, 2008;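 active = compounds that cut the binding signal by more than half at the single screening dose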;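 note: His-tagged Mcl-1 with europium anti-His antibody binding Bid BH3 peptide; 0% = Mcl-1 plus peptide wells and 100% = peptide-only wells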
Calb biofilm kill: clotrimazole potentiators killing C. albicans biofilm, primary screen, 4-compound mixtures. C. albicans biofilm persisters + clotrimazole, fluorescence viability; primary screen in compound mixtures of four per well. inhibition, % at 7.6 µM. 120,000 tested, 0.02% active;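 active = inhibition above 30.3% in the primary screen of four-compound pools, then above 30% when the compound was retested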;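 note: compounds exposed to preformed 24 h biofilms for 48 h; 0% = untreated biofilm control and 100% = clotrimazole plus chlorhexidine kill blank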
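Assay system: C. albicans biofilms / Medium: RPMI/MOPS medium, pH 7.0 / Schedule: biofilm formation 24 h, compound exposure 48 h, 37 °C / Measured by: Alamar Blue fluorescence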
Mcl1-Noxa inh: Mcl-1/Noxa binding inhibitors, primary screen, biochemical, TR-FRET, 1536-well. Induced myeloid leukemia cell differentiation protein Mcl-1 (Homo sapiens), Q07820. TR-FRET Mcl-1/Noxa peptide binding, 2 h. inhibition, % at 21.7 µM. 220,000 tested, 1.5% active;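 active = compounds that cut the protein-peptide binding signal by more than 50% relative to plate controls in a single-dose test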;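 note: His-tagged Mcl-1 with rhodamine Noxa BH3 peptide and terbium anti-His antibody; 0% = Mcl-1 plus Noxa peptide wells and 100% = peptide-only wells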
14-3-3 Bad inh: inhibitors of 14-3-3 zeta/Bad binding, primary screen, biochemical, TR-FRET, bovine 14-3-3 zeta; TR-FRET 14-3-3zeta/Dy647-pBad peptide displacement, 1 h; 14-3-3 protein zeta/delta (Bos taurus), P63103; inhibition, % at 21.7 µM; 220,000 tested, 0.71% active;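 active = inhibition above about 70%, limit read from the data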;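 note: 0% = full 14-3-3 plus peptide FRET controls and 100% = background without 14-3-3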
The depositor's hits bear a star; · = no result given; ! = not active in a repeat; [ ] = dose if it differs, or a comment.

SMILES	Hck-Nef inh	Bim-Mcl-1	Mcl1 Bid PPI	Calb biofilm kill	Mcl1-Noxa inh	14-3-3 Bad inh
CN(C)c1nc(N(C)C)n(C(=O)c2cccs2)n1	14.9	0.0	2.2	12.3	-4.7	0.8
CCNC(=O)c1ccc(C23CC4CC(CC(C4)C2)C3)o1	-5.2	0.0	-21.5	5.8	10.8	3.6
COC(=O)c1ccc(N/N=C/c2cc([N+](=O)[O-])cc(OC)c2O)cc1	27.9	-2.0	11.9	10.3	61.4*	19.1
Cc1ccc(-c2ccc(/C=N/N=C3/NC(=O)C(CC(=O)O)S3)o2)c([N+](=O)[O-])c1 (stereo not drawn)	-0.1	1.0	-36.8	·	29.2	14.0
CC(C)(Oc1ccc(Cl)cc1)C(=O)OCC(=O)Nc1ncc(Cl)cc1Cl	0.0	-3.0	6.9	·	9.6	87.9*
COC(=O)c1c(C)[nH]c(C)c1C(C)=O	9.2	·	71.2*	30.7	4.9	-13.2
Cc1cccc(-c2noc(CCCOc3ccc(Cl)cc3Cl)n2)c1	2.9	-3.0	-17.6	·	-10.6	-8.7
COc1cc(C2CC(=O)N3CN(c4ccccc4C)CSC3=C2C#N)cc(OC)c1OC (stereo not drawn)	0.5	-4.0	-21.1	·	16.9	25.9
COc1ccc(Cn2cnc([N+](=O)[O-])c2)cc1[N+](=O)[O-]	-1.7	·	-0.5	11.5	1.9	98.5*
Cc1ccc2nc(N3C(=O)C(O)=C(C(=O)c4cc5ccccc5o4)C3c3cccs3)sc2c1 (stereo not drawn)	1.0	2.0	-25.1	·	70.0*	10.9
Cc1nn2c(COc3ccc(NC(=O)C(C)C)cc3)nnc2c2ccccc12	8.9	0.0	-34.2	-7.0	2.6	84.5*
CN=c1scc(-c2cccs2)n1/N=C/c1ccc(O)c(O)c1O	16.0	3.0	-50.1	27.4	107.5*	2.6
Cc1ccc(CNc2nc3ccc(C)cc3n3cnnc23)cc1	2.9	-3.0	9.7	·	20.4	24.8
Cc1cc(NC(=O)CCOc2ccc(F)cc2)no1	-4.0	·	-15.0	27.7	2.6	-1.4
CC(C)c1cccc(C(C)C)c1NC(=S)Nc1cccc(Cl)c1	11.6	·	-6.2	22.0	11.4	-4.1
CCCn1c(=N)c(C#N)cc2c(=O)n3ccccc3nc21	60.4*	-1.0	-7.2	13.1	4.5	2.5
O=C(COC(=O)C1CC(O)CN1C(=O)Oc1ccccc1)c1ccc(Br)cc1 (stereo not drawn)	3.5	-4.0	0.0	18.3	-8.3	5.2
COc1ccc(-c2c(=O)n(OCc3ccccc3[N+](=O)[O-])c3ccccc3[n+]2[O-])c(OC)c1	-15.4	1.0	-9.3	28.7	18.0	-5.9
Cc1cc(=O)oc2cc(NS(=O)(=O)c3ccccc3)ccc12	113.8*	·	15.8	17.2	3.0	13.4
CCCCN(CCCC)CCNC(=O)CSCc1ccc(C)cc1	28.9	-2.0	35.6	14.7	23.1	24.7
O=C(CSc1nccc(=O)[nH]1)c1c[nH]c2ccccc12	8.8	·	19.9	9.7	-3.3	-0.8
COc1ccc(CN2C(=O)c3ccccc3C2C(=O)NCc2cccnc2)c(OC)c1 (stereo not drawn)	-1.7	-2.0	-49.8	·	11.3	3.9
C/C(N)=C(/C#N)C(=O)CSc1cc(Cl)ccc1Cl	-0.5	-5.0	-2.5	8.1	9.6	-11.9
O=C(CCS(=O)(=O)c1ccccc1)Nc1ccccc1-c1nc2ccccc2s1	1.8	-4.0	75.4*	18.0	20.6	0.4
COC(=O)CSc1nn(-c2ccc(F)cc2)c(=S)s1	20.9	-1.0	-25.6	10.5	-0.2	1.2
SMILES	Hck-Nef inh	Bim-Mcl-1	Mcl1 Bid PPI	Calb biofilm kill	Mcl1-Noxa inh	14-3-3 Bad inh
COc1cc(/C=C2\C(=O)N(c3ccc(NC(C)=O)cc3)N=C2c2ccccc2)ccc1O	33.8	-1.0	-15.8	17.7	58.3*	-3.2
Clc1ccc(C2=NNC(=NCc3ccc4c(c3)OCO4)SC2)cc1	1.4	-4.0	9.7	22.5	61.6*	20.8
CC1Cc2ccccc2N1C(=O)CO/N=C/c1ccccc1OC(F)F (stereo not drawn)	4.1	-3.0	-8.3	15.1	11.5	1.4
CCN1CCN(c2cc(C)c3cc(NC(=O)c4ccc(OC)c(OC)c4)ccc3n2)CC1	1.4	0.0	-20.6	·	13.4	4.2
Cn1cc(C(=O)N/N=C/c2c(O)ccc3ccccc23)ccc1=O	11.4	-2.0	-86.1	20.2	57.8*	-32.6
CC(=C\c1ccco1)/C=C1/SC(=S)N(CC(=O)O)C1=O	6.3	·	-47.1	24.6	27.7	0.9
N#C/C(=C/c1ccc(OCc2ccc(C(=O)O)cc2)c(Br)c1)c1cccc(F)c1	24.1	-8.0	-43.0	-2.8	74.3*	14.6
Cc1nc(C)c(-c2csc(Nc3cccc(O)c3)n2)s1	50.8*	2.0	-32.7	17.5	27.6	-7.4
COc1cc(OC)c(-c2nn3c(-c4ccco4)nnc3s2)cc1OC	6.2	4.0	-8.0	·	64.4*	-6.5
O=C(NC1CCC(O)CC1)c1cc(-c2ccco2)nc2ccccc12 (stereo not drawn)	45.6	0.0	-43.2	2.0	54.5*	12.2
CCOc1c(C)cc(-c2ncccc2O)cc1C	3.6	-5.0	0.1	·	-0.4	74.9*!
CCC(NC(=O)Cn1cnc2c(=O)n(C)c(=O)n(C)c21)c1ccccc1 (stereo not drawn)	2.3	-3.0	-6.1	·	-12.7	9.0
CCCCn1c(=O)[nH]c(=O)c2c1nc(COC(=O)c1c(C)noc1C)n2CCC	-0.3	-8.0	5.0	·	13.8	2.9
CCOc1ccc(N2C(=O)c3cccnc3C2Nc2ccc(F)cc2)cc1 (stereo not drawn)	1.3	0.0	83.6*	·	18.5	-5.6
CCOC(=O)c1c(N)sc(=S)c2c1CCC2	0.4	0.0	53.6*	·	56.6*	30.6
CCOC(=O)c1c(C)oc2c1c(C=NCCC(=O)O)c(O)c1ccccc12	4.8	-1.0	-28.7	4.8	20.2	-13.2
CS(=O)(=O)Nc1nnc(SCC(=O)N(c2ccccc2)c2ccccc2)s1	0.4	-7.0	-29.0	-3.1	6.5	10.3
CC(=O)C1=C(C)NC(=O)NC1c1ccc(Cl)cc1 (stereo not drawn)	25.0	0.0	-32.1	-1.4	53.9*	2.3
Cc1cc(=O)oc2cc(OCC(=O)N/N=C/c3cc([N+](=O)[O-])ccc3O)ccc12	5.1	0.0	81.5*	15.1	73.2*	34.0
